Reference: ChEMBL document CHEMBL1275524, “Activities of antifungal agents against yeasts and filamentous fungi: assessment according to the methodology of the European Committee on Antimicrobial Susceptibility Testing” (2008)
Values after ≈ are worked out from the molar mass of the structure shown.

How the values were obtained:
[1] = system: Fusarium oxysporum; assay: Antifungal activity against Fusarium oxysporum by EUCAST method; type: functional
[2] = system: Cryptococcus gattii; assay: Antifungal activity against Cryptococcus neoformans var. gattii; type: functional, Cryptococcus bacillisporus
Outline: (§1)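 EUCAST yeast microdilution, modified for nonfermentative yeasts: plates were sealed and agitated at 350 rpm and 30°C for 48 h.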

[3] = system: Saccharomyces cerevisiae; assay: Antifungal activity against Saccharomyces cerevisiae by EUCAST method; type: functional
Outline: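 EUCAST broth microdilution for yeasts in flat-bottom plates, RPMI 1640 with 2% glucose, inoculum 0.5 × 105 to 2.5 × 10^5 CFU/ml. […] MFC is the lowest concentration giving 99% killing.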

[4] = system: Clavispora lusitaniae; assay: Antifungal activity against Candida lusitaniae; type: functional
Outline: (§2)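 Broth microdilution in flat-bottom plates in RPMI 1640 with 2% glucose; inoculum 0.5 × 105 to 2.5 × 10^5 CFU/ml. MICs were read spectrophotometrically at 24 h. AMB endpoint: ≥90% growth reduction vs drug-free control well. Azole and CPF endpoint: 50% reduction in optical density. MFC was taken as the lowest concentration giving 99% killing.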

[5] = system: Scedosporium apiospermum; assay: Antifungal activity against Scedosporium apiospermum; type: functional
Outline: (§3)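 Broth microdilution following the EUCAST reference procedure for spore-forming moulds, in flat-bottom plates with RPMI 1640 plus 2% glucose. Inoculum was 2 × 10^5 to 5 × 10^5 CFU/ml. MICs were read visually at 24 and 48 h as 100% growth reduction versus a drug-free control for polyenes and azoles. MEC was used for caspofungin. Tests were run in duplicate and repeated twice.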

[6] = system: Rhizopus; assay: Antifungal activity against Rhizopus species; type: functional; outline: as §3
[7] = system: Fusarium solani; assay: Antifungal activity against Fusarium solani by EUCAST method; type: functional
[8] = system: Candida parapsilosis; assay: Antifungal activity against Candida parapsilosis by EUCAST method; type: functional; details: Lodderomyces parapsilosis; outline: as §2
[9] = system: Aspergillus niger; assay: Antifungal activity against Aspergillus niger; type: functional
[10] = system: Fusarium oxysporum; assay: Antifungal activity against Fusarium oxysporum; type: functional
[11] = system: Mucor hiemalis; assay: Antifungal activity against Mucor hiemalis by EUCAST method; type: functional
[12] = system: Cryptococcus gattii; assay: Antifungal activity against Cryptococcus neoformans var. gattii by EUCAST method; type: functional, Cryptococcus bacillisporus; outline: as §1
[13] = system: Saccharomyces cerevisiae; assay: Antifungal activity against Saccharomyces cerevisiae; type: functional
Outline: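 Broth microdilution following EUCAST for fermentative yeasts, in flat-bottom plates with RPMI 1640 plus 2% glucose. Inoculum was 0.5 × 10^5 to 2.5 × 10^5 CFU/ml. End points were read spectrophotometrically at 24 h: ≥90% growth reduction versus a drug-free control for amphotericin B, and 50% OD reduction for azoles and caspofungin. MFC was the lowest concentration giving 99% killing.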

[14] = system: Rhizomucor; assay: Antifungal activity against Rhizomucor species; type: functional
[15] = system: Cunninghamella; assay: Antifungal activity against Cunninghamella species by EUCAST method; type: functional
[16] = system: Trichosporon asahii; assay: Antifungal activity against Trichosporon asahii by EUCAST method; type: functional
Outline: (§4)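 Nonfermentative yeasts were tested by the EUCAST microdilution recommendations with one change: plates were sealed and agitated at 350 rpm and 30°C for 48 h.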

[17] = system: Nakaseomyces glabratus; assay: Antifungal activity against Candida glabrata by EUCAST method; type: functional; outline: as §2
[18] = system: Nakaseomyces glabratus; assay: Antifungal activity against Candida glabrata; type: functional; outline: as §2
[19] = system: Aspergillus fumigatus; assay: Antifungal activity against Aspergillus fumigatus by EUCAST method; type: functional
[20] = system: Trichosporon asahii; assay: Antifungal activity against Trichosporon asahii; type: functional; outline: as §4
[21] = system: Absidia; assay: Antifungal activity against Absidia species by EUCAST method; type: functional
[22] = system: Rhizopus; assay: Antifungal activity against Rhizopus species by EUCAST method; type: functional; outline: as §3
[23] = system: Absidia; assay: Antifungal activity against Absidia species; type: functional
[24] = Antifungal activity against Cryptococcus neoformans var. neoformans by EUCAST method; type: functional; details: Cryptococcus deneoformans; outline: as §1
[25] = Antifungal activity against Rhizopus microsporus var. oligosporus; type: functional; outline: as §3
[26] = system: Aspergillus niger; assay: Antifungal activity against Aspergillus niger by EUCAST method; type: functional
[27] = system: Mucor hiemalis; assay: Antifungal activity against Mucor hiemalis; type: functional
[28] = system: Sporothrix schenckii; assay: Antifungal activity against Sporothrix schenckii by EUCAST method; type: functional; outline: as §3
[29] = system: Rhizopus arrhizus; assay: Antifungal activity against Rhizopus oryzae by EUCAST method; type: functional; outline: as §3
[30] = system: Geotrichum candidum; assay: Antifungal activity against Geotrichum candidum by EUCAST method; type: functional
[31] = system: Curvularia lunata; assay: Antifungal activity against Curvularia lunata; type: functional
[32] = Antifungal activity against Rhinocladiella aquaspersa; type: functional
Outline: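 Dematiaceous fungi were tested by the EUCAST spore-forming mold reference procedure: flat-bottom microdilution plates, RPMI 1640 plus 2% glucose, inoculum 2 × 105 to 5 × 10^5 CFU/ml. Endpoints were read visually at 24 and 48 h. Polyenes and azoles: 100% growth reduction vs drug-free control. CPF: minimum effective concentration. Run in duplicate and repeated twice.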

[33] = Antifungal activity against Cryptococcus neoformans var. neoformans; type: functional; details: Cryptococcus deneoformans; outline: as §1
[34] = system: Mucor; assay: Antifungal activity against Mucor species; type: functional
[35] = system: Cunninghamella; assay: Antifungal activity against Cunninghamella species; type: functional
[36] = system: Candida albicans; assay: Antifungal activity against Candida albicans by EUCAST method; type: functional; outline: as §2

Q: Which MIC [1] does the source give for C[C@@H]1[C@H](O)[C@@H](C)/C=C/C=C/C=C/C=C/C=C/C=C/C=C/[C@H](O[C@@H]2O[C@H](C)[C@@H](O)[C@H](N)[C@@H]2O)C[C@@H]2O[C@](O)(C[C@@H](O)C[C@@H](O)[C@H](O)CC[C@@H](O)C[C@@H](O)CC(=O)O[C@H]1C)C[C@H](O)[C@H]2C(=O)O [AMPHOTERICIN B] here?
A: Its MIC is 2.5 µg/mL (≈ 2.71 µM).

Q: And the MFC [2]?
A: Its MFC is 1 µg/mL (≈ 1.08 µM).

Q: And the MIC [3]?
A: The MIC was 0.66 µg/mL (≈ 0.714 µM).

Q: And the MFC [4]?
A: The MFC was 4 µg/mL (≈ 4.33 µM).

Q: And the MFC [5]?
A: The MFC was over 8 µg/mL.

Q: And the MFC [6]?
A: Its MFC is 2 µg/mL (≈ 2.16 µM).

Q: And the MIC [7]?
A: Its MIC is 1 µg/mL (≈ 1.08 µM).

Q: What about the MIC [8] of the same compound?
A: Its MIC is 0.3 µg/mL (≈ 0.325 µM).

Q: And the MFC [9]?
A: Its MFC is over 4 µg/mL.

Q: What about the MFC [10] of the same compound?
A: The MFC was 1 µg/mL (≈ 1.08 µM).

Q: And the MIC [11]?
A: The MIC was 0.86 µg/mL (≈ 0.931 µM).

Q: What about the MIC [12] of the same compound?
A: Its MIC is 0.66 µg/mL (≈ 0.714 µM).

Q: What about the MFC [13] of the same compound?
A: The MFC was over 4 µg/mL.

Q: And the MFC [14]?
A: The MFC was 1 µg/mL (≈ 1.08 µM).

Q: What about the MIC [15] of the same compound?
A: The MIC was 2.25 µg/mL (≈ 2.43 µM).

Q: And the MIC [16]?
A: The MIC was 1.5 µg/mL (≈ 1.62 µM).

Q: And the MIC [17]?
A: The MIC was 0.41 µg/mL (≈ 0.444 µM).

Q: And the MFC [18]?
A: The MFC was 0.5 µg/mL (≈ 0.541 µM).

Q: What about the MIC [19] of the same compound?
A: Its MIC is 0.69 µg/mL (≈ 0.747 µM).

Q: And the MFC [20]?
A: The MFC was 4 µg/mL (≈ 4.33 µM).

Q: And the MIC [21]?
A: The MIC was 0.8 µg/mL (≈ 0.866 µM).

Q: What about the MIC [22] of the same compound?
A: The MIC was 2.08 µg/mL (≈ 2.25 µM).

Q: And the MFC [23]?
A: Its MFC is 1 µg/mL (≈ 1.08 µM).

Q: And the MIC [24]?
A: Its MIC is 0.75 µg/mL (≈ 0.812 µM).

Q: And the MFC [25]?
A: The MFC was 4 µg/mL (≈ 4.33 µM).

Q: And the MIC [26]?
A: The MIC was 1 µg/mL (≈ 1.08 µM).

Q: What about the MFC [27] of the same compound?
A: The MFC was 1 µg/mL (≈ 1.08 µM).

Q: And the MIC [28]?
A: Its MIC is 2.5 µg/mL (≈ 2.71 µM).

Q: And the MIC [29]?
A: The MIC was 3 µg/mL (≈ 3.25 µM).

Q: What about the MIC [30] of the same compound?
A: The MIC was 1.5 µg/mL (≈ 1.62 µM).

Q: What about the MFC [31] of the same compound?
A: The MFC was 1 µg/mL (≈ 1.08 µM).

Q: What about the MFC [32] of the same compound?
A: Its MFC is 1 µg/mL (≈ 1.08 µM).

Q: And the MFC [33]?
A: Its MFC is 1 µg/mL (≈ 1.08 µM).

Q: And the MFC [34]?
A: Its MFC is 1 µg/mL (≈ 1.08 µM).

Q: And the MFC [35]?
A: The MFC was over 8 µg/mL.

Q: And the MIC [36]?
A: Its MIC is 0.12 µg/mL (≈ 0.13 µM).
